Bioassay records as filed in PubChem.
This is a sample that favours compounds with a hit; in the whole collection about 1.5% have one here.
PREPL inhibitor: inhibitors of human prolyl oligopeptidase-like enzyme PREPL; Q4J6C6; recombinant PREPL, fluorescence polarization activity-based probe; inhibition, % at 5.96 µM; 320,000 compounds, 0.68% hits; AID 2751; in the data active = inhibition above about 43%;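 also: 0% = enzyme with DMSO and 100% = wells lacking enzyme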
UBC13 inh: blocks human UBC13 polyubiquitin chain formation | TR-FRET | inhibition, % at 20 µM | 330,000 compounds, 0.47% hits | AID 485273; in the data active = inhibition above about 45%, passing the limit was not always enough
Target sequence (P61088 whole entry, looked up): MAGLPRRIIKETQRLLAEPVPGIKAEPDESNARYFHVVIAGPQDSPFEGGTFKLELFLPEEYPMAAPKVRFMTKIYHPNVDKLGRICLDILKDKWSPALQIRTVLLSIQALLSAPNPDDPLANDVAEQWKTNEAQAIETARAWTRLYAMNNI
UCH37 DUB inh: inhibitors of human deubiquitinating enzyme UCH37; purified proteasome/UCH37, Ub-AMC cleavage fluorescence; inhibition, % (no concentration beside the values); 330,000 compounds, 0.33% hits; AID 588478;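 active = mean inhibition over replicate wells above about 20%, limit read from the data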;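 also: 0% = compound-free wells with enzyme and 100% = wells lacking proteasome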
Target sequence (Q9Y5K5 whole entry, looked up): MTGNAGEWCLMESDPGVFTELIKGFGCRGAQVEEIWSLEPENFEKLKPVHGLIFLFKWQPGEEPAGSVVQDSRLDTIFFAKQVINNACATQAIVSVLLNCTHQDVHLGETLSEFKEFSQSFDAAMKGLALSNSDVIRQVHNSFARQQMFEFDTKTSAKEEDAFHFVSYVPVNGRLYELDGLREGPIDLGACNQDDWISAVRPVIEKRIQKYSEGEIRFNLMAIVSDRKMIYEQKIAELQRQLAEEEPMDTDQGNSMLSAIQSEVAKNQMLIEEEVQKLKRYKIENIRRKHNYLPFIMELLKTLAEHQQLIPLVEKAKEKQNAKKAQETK
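system = Proteasome-associated human UCH37 deubiquitinase | amount = 0.15 nM proteasome as dispensed | medium = pH 7.4 Tris-HCl (50 mM) with ovalbumin, ATP-MgCl2, DTT | incubation = 30 min preincubation with enzyme, 25 min cleavage at room temperature | detection = AMC fluorescence 355/460 nm | read-out basis = percent inhibition | controls = no-proteasome and no-compound wells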
Apaf-1 inh: inhibitors of human Apaf-1 apoptosome; O14727; reconstituted apoptosome caspase-3 activity, DEVD-Rh110 fluorescence; inhibition, % at 20 µM; 330,000 compounds, 0.71% hits; active = inhibition of at least 40% at 20 µM;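 also: plate controls were DMSO wells for no effect and DEVD-CHO caspase inhibitor wells for full effect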
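Assay system – apoptosome proteins · Medium – Hepes buffer, pH 7.5 · Also added – cytochrome c with DEVD-Rh110 · Timing – 30 min compound preincubation, 50 min activation, room temperature · Detection – Rh110 fluorescence, excitation 480 nm, emission 540 nm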
Apaf-1 inh conf2: Apaf-1 inhibition, single-dose confirmed. shares compounds with Apaf-1 inh. reconstituted apoptosome, caspase-3 DEVD-Rh110 fluorescence. inhibition, % at 20 µM. 1,800 compounds, 25% hits;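 active = mean inhibition of at least 40% at 20 µM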;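 also: plate controls were DMSO wells for no effect and DEVD-CHO caspase inhibitor control wells for full effect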
Rh110 interf inh: Rh110 signal interference in Apaf-1 inhibitor counter-screen | shares compounds with Apaf-1 inh | Rh110 fluorescence interference, quenched caspase reaction | activation (fluorescence interference), % at 20 µM | 1,800 tested, under 10 active;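 active = signal rise of 40% or more at 20 µM, treated as a fluorescence artifact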
Fluor interf inh: Apaf-1 inhibitor counter-screen fluorescence artifact; shares compounds with Apaf-1 inh; fluorescence interference counterscreen, Apaf-1 assay format; IC50, µM; 460 tested, under 10 active; call rule not given here
UCH37 confirm: confirmation of human UCH37 deubiquitinating enzyme inhibitors; shares compounds with UCH37 DUB inh; Proteasome-bound UCH37, Ub-AMC cleavage fluorescence; inhibition, % at 20 µM; 480 compounds, 27% hits; AID 624100;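 active = average inhibition over replicates above about 50%, so the earlier screening hit is confirmed, limit read from the data; inactive = the rest, counted as false positives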;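 also: based on cleavage rate fitted by regression over a 30 min kinetic read; 0% = proteasome plus Ub-AMC and 100% = Ub-AMC without proteasome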
The depositor's hits bear a star; i = inactive; · = no result shown.

SMILES	PREPL inhibitor	UBC13 inh	UCH37 DUB inh	Apaf-1 inh	Apaf-1 inh conf2	Rh110 interf inh	others
COCCCn1c(N)c(C(=O)OC(C)COC)c2nc3ccccc3nc21 (stereo not given)	2	-13	i	74*	8	9
CC[C@@H]1C=CC=CC[C@H](C)[C@@H](O)[C@@H](C)C(=O)[C@H](C)[C@@H](O)[C@H](C)C(=O)[C@H](C)[C@@H](O)[C@H](C)C=CC(=O)O[C@H]2[C@@H](C)[C@@H](CC1)O[C@@]1(CC[C@@H](C)[C@@H](C[C@H](C)O)O1)[C@@H]2C	7	59*	·	21	·	·
O=[N+]([O-])c1ccc(C(c2ccc([N+](=O)[O-])cc2)c2ccc([N+](=O)[O-])cc2)cc1	·	·	0	·	·	·
O=C(c1ccc2c(c1)ncn2-c1ccc(F)cc1F)N1CCC2(CC1)OCCO2	6	-26	1	-76	·	·
O=[N+]([O-])c1ccc(NCc2ccc(Cl)cc2)c2ccncc12	35	-29	4	79*	12	-3
CN(C)C(=O)ON=C(N)COc1ccc(C(C)(C)C)cc1	·	·	1	·	·	·
COCCCn1c(N)c(C(=O)Nc2sc3c(c2C(=O)OC)CCCC3)c2nc3ccccc3nc21	2	-22	6	90*	26	10
CN1C(=O)C(Cc2cccc3ccccc23)C(=O)N(C)C1=O	0	-36	40*	12	·	·	UCH37 confirm=2
C[C@H]1CCCC=C[C@@H]2C[C@H](O)C[C@H]2[C@H](O)C=CC(=O)O1	·	·	5	·	·	·
CCCC12CN3CCN(CC(C3)C1=NNC(=O)c1ccncc1)C2	·	·	1	·	·	·
COCCCn1c(N)c(C(=O)NCc2ccco2)c2nc3ccccc3nc21	6	-18	·	95*	19	7
CCOC(=O)C(CCCN(CC)CC)=NO	·	·	3	·	·	·
COc1cc2c3c(c1OC)Oc1ccc(cc1)C[C@H]1c4c(cc(OC)c(OC)c4Oc4ccc(cc4)C[C@@H]3N(C)CC2)CCN1C	32	15	1	45*	15	-2
c1ccc(CCCN2CCN(CCOC(c3ccccc3)c3ccccc3)CC2)cc1	2	36	2	51*	18	9
NNC(=O)CN1C(=O)CN=C(c2ccccc2)c2cc(Br)ccc21	19	1	·	-6	·	·
O=C(N=Nc1c(O)[nH]c(=O)[nH]c1=O)C1COc2ccccc2O1 (stereo not given)	3	-33	32*	11	·	·	UCH37 confirm=5
CCCCC(=NO)c1c(C)[nH]c2ccccc12	·	·	-1	·	·	·
COc1ccc2[nH]c3c(c2c1)CCNC3C (stereo not given)	13	8	4	-20	·	·
O=C1NC(=O)N(c2ccc3c(c2)OCO3)C(=O)/C1=C\c1ccc(N2CCCCC2)o1	-1	i	29*	-1	·	·	UCH37 confirm=44
Cc1[nH]n(-c2ccccc2)c(=O)c1C(c1ccc([N+](=O)[O-])cc1)c1c(C)[nH]n(-c2ccccc2)c1=O	10	-49	13	79*	30	10
O=S1(=O)N(CCN2CC=C(c3c[nH]c4cc(F)ccc34)CC2)c2cccc3c2N1CCC3	13	1	0	51*	15	-4
O=C1NC(=O)C(Nc2ccccc2)C(=O)N1	·	·	64*	·	·	·	UCH37 confirm=-4
COC(=O)C1=C(c2cccc(C#N)c2)C[C@@H]2CC[C@H]1N2C(=O)NCc1cccc2ccccc12	-59	22	47*	14	·	·	UCH37 confirm=13
O=c1[nH]c(O)c(N=Nc2ccc3c(c2)OCCO3)c(=O)[nH]1	17	-113	13	-1	·	·
O=[N+]([O-])c1ccc(NCCCN2CCOCC2)c2ncccc12	2	-192	12	40*	6	2
SMILES	PREPL inhibitor	UBC13 inh	UCH37 DUB inh	Apaf-1 inh	Apaf-1 inh conf2	Rh110 interf inh	others
Cc1ccc(CN2CCN(CC(=O)N3CCC4(CC3)OCCO4)C2=O)cc1	7	-8	-1	4	·	·
O=[N+]([O-])c1ccc(N2CCCNCC2)c2ncccc12	9	-141	·	45*	18	13
CCOc1ccc(-n2c(O)c(C=Nc3ccc(N4CCOCC4)cc3)c(=O)[nH]c2=O)cc1	6	-14	45*	-1	·	·	UCH37 confirm=12
CCOc1ccc(N2C(=O)/C(=C/c3ccco3)C(=O)NC2=S)cc1	-7	-20	29*	2	·	·	UCH37 confirm=99*
COc1ccc(C(=O)NN=CC23CC[C@@H](O)CC2(O)CC[C@@H]2[C@@H]3CCC3(C)C(C4=CC(=O)OC4)CCC23O)cc1 (stereo not given in full)	·	·	6	·	·	·
COCCCn1c(N)c(C(=O)Nc2ccccc2)c2nc3ccccc3nc21	17	3	-18	51*	25	9
O=C(Nc1ccc(Cl)cc1)ON=C(c1ccccc1)c1ccccn1	·	·	2	·	·	·
CN1C(=O)C(=Cc2ccc(N3CCOCC3)o2)C(=O)N(C)C1=O	-4	i	30*	4	·	·	UCH37 confirm=24
CCC(C)NC(=O)c1c(N)n(CC2CCCO2)c2nc3ccccc3nc12 (stereo not given)	1	14	-314	94*	56*	12	Fluor interf inh=>100
Nc1c(C(=O)OCc2ccccc2)c2nc3ccccc3nc2n1Cc1cccs1	19	-24	-193	86*	23	18
O=[N+]([O-])c1ccc(NCc2ccccc2)c2nonc12	38	-442	0	35	·	·
CC(C)c1ccc(-n2c(O)c(/C=N/NC(=O)c3ccccc3O)c(=O)[nH]c2=S)cc1	5	0	-27	-4	·	·
COC(=O)c1cc(C(O)(C(=O)OC)C(F)(F)F)c(N=CN(C)C)s1 (stereo not given)	·	·	8	·	·	·
CC1Oc2ccccc2N(CC(=O)N2CCCC2)C1=O (stereo not given)	8	0	1	-22	·	·
O=C1NC(c2ccccc2Br)=N/C1=C\c1ccco1	1	-5	8	9	·	·
C[C@H]1CCCC(=O)CCCC=Cc2cc(O)cc(O)c2C(=O)O1	·	·	5	·	·	·
CC(Cl)(Cl)C(=NP(=S)(N1CCOCC1)N1CCOCC1)N1CCOCC1	·	·	1	·	·	·
CN1CCc2cc(O)cc3c2[C@H]1Cc1ccc(O)c(O)c1-3	17	27	-1	38	·	·
CCOc1cc(C=C2C(=O)NC(=O)NC2=O)cc([N+](=O)[O-])c1O	-12	-38	26*	-3	·	·
CN[C@H]1C[C@H]2O[C@@](C)([C@H]1OC)n1c3ccccc3c3c4c(c5c6ccccc6n2c5c31)C(=O)NC4	76*	26	·	51*	·	·
COCCNC(=O)c1c(NC(=O)c2ccco2)n(Cc2ccccc2)c2nc3ccccc3nc12	6	-1	-114	53*	18	10
CC(CCc1c[nH]c2ccccc12)=NO	·	·	1	·	·	·
Cc1nc2ccccc2c(=O)n1N=Cc1cc(Br)cc(Br)c1O	·	·	0	·	·	·
